Calls of active or inactive are those of the source. The calls are words filed in the database; no cut-off is given here.
How the values were obtained:
[1] = system: A-375; experiment: Antimigratory activity against human A-375 cells assessed as inhibition of migration at 0.5 uM incubated for 48 hrs by microscopic based wound healing test; format: functional, cell-based
Procedure, shortened: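 Scratch (wound-healing) migration assay in A375 and H460 cells seeded in 12-well plates. Cells exposed to compound, CS055, roscovitine or DMSO blank for 48 h. At least two independent experiments.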

[2] = system: NCI-H460; experiment: Induction of apoptosis in human NCI-H460 cells assessed as necrotic cells at 1 uM incubated for 48 hrs by annexin V-FITC and PI staining based flow cytometry (reference value: 0.632 %); format: functional
[3] = Cmax in ICR mouse at 20 mg/kg, ip measured upto 24 hrs by LC-MS/MS analysis; conditions: in vivo
[4] = system: HCT-116; experiment: Induction of apoptosis in human HCT-116 cells assessed as late apoptotic cells at 1 uM incubated for 48 hrs by annexin V-FITC and PI staining based flow cytometry (reference value: 1.88 %); format: functional
[5] = system: NCI-H460; experiment: Antiproliferative activity against human NCI-H460 cells assessed as reduction in cell growth incubated for 72 hrs by CCK-8 assay; format: functional, cell-based; conditions: NCI-H460, 72 h
Procedure, shortened: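 IC50 by CCK-8 assay across five solid-tumour lines (HCT116, HepG2, H460, HeLa, A375). Run only for compounds chosen after the single-concentration screen, with CS055 and roscovitine as references.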

[6] = MRT (0 to t) in ICR mouse at 20 mg/kg, ip measured upto 24 hrs by LC-MS/MS analysis; conditions: in vivo
[7] = molecular target: T1, Histone deacetylase 1 (Homo sapiens, UniProt Q13547); experiment: Inhibition of recombinant human HDAC1 at 10 uM using SIRT1 as substrate incubated for 10 mins followed by substrate addition and measured after 30 mins by fluorescence based assay relative to control; conditions: time 40.0 min
Procedure, shortened: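 Enzyme inhibition of HDAC1 measured at a single concentration of 10 µM, tested alongside the cell-growth screen.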

[8] = system: HeLa; experiment: Induction of apoptosis in human HeLa cells assessed as necrotic cells at 2 uM incubated for 48 hrs by annexin V-FITC and PI staining based flow cytometry (reference value: 0.124 %); format: functional
[9] = system: HCT-116; experiment: Antiproliferative activity against human HCT-116 cells assessed as reduction in cell growth at 8 uM incubated for 72 hrs by CCK-8 assay relative to control; format: functional
[10] = system: A-375; experiment: Induction of apoptosis in human A-375 cells assessed as viable cells at 0.5 uM incubated for 48 hrs by annexin V-FITC and PI staining based flow cytometry (reference value: 96.3 %); format: functional; conditions: read-out: Activity
[11] = system: NCI-H460; experiment: Induction of apoptosis in human NCI-H460 cells assessed as necrotic cells incubated for 48 hrs by annexin V-FITC and PI staining based flow cytometry; format: functional, cell-based; conditions: dose 0.5-2 µM
[12] = system: A-375; experiment: Induction of apoptosis in human A-375 cells assessed as necrotic cells at 1 uM incubated for 48 hrs by annexin V-FITC and PI staining based flow cytometry (reference value: 0.139 %); format: functional
[13] = AUC (0 to t) in ICR mouse at 20 mg/kg, ip measured upto 24 hrs by LC-MS/MS analysis; conditions: in vivo
[14] = system: NCI-H460; experiment: Induction of cell cycle arrest in human NCI-H460 cells assessed as reduction in G0/G1 phase at 0.5 to 2 uM incubated for 24 hrs by PI staining based flow cytometry; format: functional; conditions: dose 0.5-2 µM
Procedure, shortened: (§1)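 Treatment at 2, 1 and 0.5 μM for 24 h, alongside CS055 and roscovitine, against a DMSO (0.1 %) blank. Cells then stained with propidium iodide and analyzed by flow cytometry.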

[15] = system: NCI-H460; experiment: Induction of apoptosis in human NCI-H460 cells assessed as late apoptotic cells at 0.5 uM incubated for 48 hrs by annexin V-FITC and PI staining based flow cytometry (reference value: 6.11 %); format: functional
[16] = system: A-375; experiment: Induction of apoptosis in human A-375 cells assessed as late apoptotic cells at 1 uM incubated for 48 hrs by annexin V-FITC and PI staining based flow cytometry (reference value: 2.24 %); format: functional
[17] = system: HCT-116; experiment: Antitumor activity against human HCT-116 cells xenografted in Balb/c mouse assessed as tumor growth inhibition at 50 mg/kg, ip administered for 21 days and measured on day 21 relative to control; format: functional; conditions: HCT-116, ip, 504 h, time 21 day, read-out: GI
Procedure, shortened: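 HCT116 xenografts in BALB/c nude mice. Dosing started when tumours reached 100–300 mm³: intraperitoneal injection once daily for 21 days at 25, 50 or 100 mg/kg, versus blank. Body weight monitored. Tumour growth inhibition computed against blank.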

[18] = system: HCT-116; experiment: Induction of apoptosis in human HCT-116 cells assessed as early apoptotic cells at 1 uM incubated for 48 hrs by annexin V-FITC and PI staining based flow cytometry (reference value: 4.14 %); format: functional
[19] = system: HeLa; experiment: Cytotoxicity against human HeLa cells assessed as effect on cell morphology at 0.5 to 8 micromol incubated for 48 hrs by microscopic analysis; format: functional, cell-based; conditions: dose 0.5-8 µmol
Procedure, shortened: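 Five cancer cell lines treated with compound or DMSO (0.1 %) for 48 h. Morphology inspected by light microscopy at 10× objective.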

[20] = system: A-375; experiment: Induction of ROS accumulation in human A-375 cells at 1 uM incubated for 24 hrs by DCFH-DA staining based confocal microscopic analysis; format: functional, cell-based
Procedure, shortened: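 A375 cells treated at 1 µM or with DMSO blank for 24 h. Intracellular ROS detected with the fluorescent dye DCFH-DA.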

[21] = system: NCI-H460; experiment: Induction of apoptosis in human NCI-H460 cells assessed as late apoptotic cells at 2 uM incubated for 48 hrs by annexin V-FITC and PI staining based flow cytometry (reference value: 6.11 %); format: functional
[22] = system: HeLa; experiment: Induction of apoptosis in human HeLa cells assessed as apoptosis rate at 2 uM incubated for 48 hrs by annexin V-FITC and PI staining based flow cytometry relative to control; format: functional
[23] = molecular target: T1, Histone deacetylase 1; experiment: Potency index, ratio of IC50 of CS055 to IC50 of compound for inhibition of recombinant human HDAC1 using […] as substrate incubated for 10 mins followed by substrate addition and measured after 30 mins by fluorescence based assay
[24] = system: HeLa; experiment: Induction of apoptosis in human HeLa cells assessed as early apoptotic cells at 2 uM incubated for 48 hrs by annexin V-FITC and PI staining based flow cytometry (reference value: 0.528 %); format: functional
[25] = system: NCI-H460; experiment: Induction of apoptosis in human H460 cells assessed as apoptosis rate at 2 uM incubated for 48 hrs by annexin V-FITC and PI staining based flow cytometry relative to control; format: functional
[26] = system: HCT-116; experiment: Induction of apoptosis in human HCT-116 cells assessed as necrotic cells at 2 uM incubated for 48 hrs by annexin V-FITC and PI staining based flow cytometry (reference value: 0.124 %); format: functional
[27] = system: A-375; experiment: Induction of cell cycle arrest in human A-375 cells assessed as reduction in G0/G1 phase at 0.5 to 2 uM incubated for 24 hrs by PI staining based flow cytometry; format: functional; conditions: dose 0.5-2 µM; procedure, shortened: as §1
[28] = system: NCI-H460; experiment: Induction of apoptosis in human NCI-H460 cells assessed as early apoptotic cells at 0.5 uM incubated for 48 hrs by annexin V-FITC and PI staining based flow cytometry (reference value: 2.88 %); format: functional

T1 sequence (Q13547 whole entry): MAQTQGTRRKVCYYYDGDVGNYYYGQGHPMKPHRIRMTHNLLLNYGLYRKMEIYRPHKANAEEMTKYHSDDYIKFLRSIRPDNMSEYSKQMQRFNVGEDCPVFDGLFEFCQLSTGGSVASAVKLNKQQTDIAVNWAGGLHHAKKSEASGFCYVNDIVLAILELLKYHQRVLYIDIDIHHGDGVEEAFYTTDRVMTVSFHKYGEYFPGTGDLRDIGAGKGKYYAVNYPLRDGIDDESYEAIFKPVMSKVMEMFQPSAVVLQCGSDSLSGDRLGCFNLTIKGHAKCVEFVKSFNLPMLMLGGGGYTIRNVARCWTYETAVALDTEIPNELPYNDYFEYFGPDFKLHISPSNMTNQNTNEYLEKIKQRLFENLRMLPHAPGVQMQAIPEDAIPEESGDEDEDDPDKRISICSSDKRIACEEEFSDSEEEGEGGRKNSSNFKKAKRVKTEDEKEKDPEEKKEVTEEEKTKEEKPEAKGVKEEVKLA

Cmax [3]: 1.36 µg/mL
IC50 [5]: 1.59 µM
MRT last at 24 h [6]: 4.54 h
inhibition [7]: 88.7%
AUC(0-t) at 24 h [13]: 7.24 µg·h/mL
Ratio IC50 [23]: 3
SMILES: Cc1ccc(Nc2nc(Cl)nc3c2ncn3Cc2ccc(C(=O)Nc3ccccc3N)cc2)cc1
inhibition [1]: Active
Activity [2]: 0.871%
Activity [4]: 14%
Activity [8]: 0.243%
inhibition at 8 µM [9]: 81.5%
viability at 0.5 µM [10]: 16.4%
Activity [11]: Dose-dependent effect
Activity [12]: 0.566%
Activity [14]: Active
Activity [15]: 4.31%
Activity [16]: 83.4%
inhibition in vivo at 50 mg/kg [17]: 40%
Activity [18]: 72.1%
Activity [19]: Active
Activity [20]: Active
Activity [21]: 47.1%
Activity [22]: 22.36%
Activity [24]: 8.26%
Activity [25]: 59.1%
Activity [26]: 0.639%
Activity [27]: Active
Activity [28]: 6.74%
